Source: ChEMBL document CHEMBL5252639, “Exploration of cytotoxic potential and tubulin polymerization inhibition activity of cis-stilbene-1,2,3-triazole congeners” (RSC Med Chem, 2023)

How the values were obtained:
[1] = tested on: A549; assay: Cytotoxicity against human A549 cells assessed as inhibition of cell growth measured for 24 hrs by MTT assay; type: functional, cell-based; conditions: A549, 24 h
In short: (§1)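 Cells were kept at 37 °C with 5% CO2 in suitable medium with 10% FBS and 1% antibiotic-antimycotic, and passaged at 80-90% confluency using 0.25% trypsin/1 mM EDTA. They were seeded at 1×10^3–4×10^3 cells/well and attached overnight. Compounds came from 10 mM DMSO stocks diluted in medium and were applied for 24 h. MTT (0.5 mg/mL) was added for 4 h at 37 °C, formazan was dissolved in DMSO, and absorbance was read at 570 nm.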

[2] = tested on: BT-474; assay: Cytotoxicity against human BT-474 cells assessed as inhibition of cell growth measured for 24 hrs by MTT assay; type: functional, cell-based; conditions: BT-474, 24 h; in short: as §1
[3] = tested on: HCT-116; assay: Cytotoxicity against human HCT-116 cells assessed as inhibition of cell growth measured for 24 hrs by MTT assay; type: functional, cell-based; conditions: HCT-116, 24 h; in short: as §1
[4] = tested on: B16-F10; assay: Cytotoxicity against mouse B16-F10 cells assessed as inhibition of cell growth measured for 24 hrs by MTT assay; type: functional, cell-based; conditions: B16-F10, 24 h; in short: as §1
[5] = tested on: HCT-116; assay: Induction of morphological change in human HCT-116 cells assessed as cell rounding incubated for 24 hrs by phase contrast microscopic analysis; type: functional, cell-based; conditions: dose 1.62-6.5 µM
In short: (§2)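 HCT-116 plated at 1 × 10^6 cells/mL in RPMI + 10% FBS and allowed to adhere 24 h at 37 °C, 5% CO2. […] After 24 h, morphology imaged by phase-contrast microscopy at 20X.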

[6] = tested on: HCT-116; assay: Induction of apoptosis in human HCT-116 cells assessed as horseshoe shaped nuclei measured for 24 hrs by DAPI staining based microscopic analysis; type: functional, cell-based; conditions: dose 1.62-6.5 µM
In short: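 Then PBS wash, 4% paraformaldehyde fixation 30 min, 0.1% Triton X permeabilisation 15 min, 1 µM DAPI 15 min, PBS wash. Imaged by fluorescence microscopy (ex 350/em 460 nm), 20X.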

[7] = tested on: HCT-116; assay: Induction of apoptosis in human HCT-116 cells assessed as necrotic cells at 0.55 uM measured after 24 hrs by Annexin V-FITC/propidium iodide staining based flow cytometry (reference value: 0.00%); type: functional
[8] = tested on: HCT-116; assay: Induction of morphological change in human HCT-116 cells assessed as cell detachment incubated for 24 hrs by phase contrast microscopic analysis; type: functional, cell-based; in short: as §2
[9] = tested on: HCT-116; assay: Induction of cell cycle arrest in human HCT-116 cells assessed as accumulation of cells at S phase at 0.55 uM measured after 24 hrs by PI staining based flow cytometry analysis relative to control (reference value: 5.55%)
[10] = tested on: HCT-116; assay: Induction of cell cycle arrest in human HCT-116 cells assessed as accumulation of cells at G2/M phase at 0.55 uM measured after 24 hrs by PI staining based flow cytometry analysis relative to control (reference value: 15.61%)
[11] = tested on: HCT-116; assay: Induction of apoptosis in human HCT-116 cells assessed as early apoptotic cells at 0.55 uM measured after 24 hrs by Annexin V-FITC/propidium iodide staining based flow cytometry (reference value: 0.28%); type: functional
[12] = tested on: HCT-116; assay: Induction of cell cycle arrest in human HCT-116 cells assessed as accumulation of cells at G0/G1 phase at 0.55 uM […] by PI staining based flow cytometry analysis relative to control (reference value: 70.34%); type: functional
[13] = tested on: HCT-116; assay: Induction of morphological change in human HCT-116 cells assessed as change in cell shape incubated for 24 hrs by phase contrast microscopic analysis; type: functional, cell-based; conditions: dose 1.62-6.5 µM; in short: as §2
[14] = tested on: HCT-116; assay: Induction of apoptosis in human HCT-116 cells assessed as late apoptotic cells at 0.55 uM measured after 24 hrs by Annexin V-FITC/propidium iodide staining based flow cytometry (reference value: 0.00%); type: functional
[15] = tested on: HCT-116; assay: Induction of apoptosis in human HCT-116 cells assessed as viable cells at 0.55 uM measured after 24 hrs by Annexin V-FITC/propidium iodide staining based flow cytometry (reference value: 99.71%); type: functional; conditions: read-out: Activity
[16] = target: Tubulin (Homo sapiens) (UniProt P68371+Q9H4B7+P0DPH7+P68366+Q13509+Q71U36+P04350+Q3ZCM7+P07437+P68363+Q9BQE3+Q6PEY2+Q13885+Q9BVA1+Q9BUF5); assay: Inhibition of tubulin polymerization in human HCT-116 cells at 3 uM measured after 1 hr relative to control; type: cell-based

Structure (SMILES): COc1ccc(/C=C(/C(=O)OCc2cn(CC(=O)c3ccc(Cl)cc3)nn2)c2ccc3c(c2)OCO3)cc1OC
- IC50 [1]: 37.3 µM
- IC50 [2]: > 50 µM
- IC50 [3]: > 50 µM
- IC50 [4]: 28.9 µM

Structure (SMILES): COc1ccc(/C=C(/C(=O)OCc2cn(Cc3ccccc3)nn2)c2ccc(OC)c(OC)c2)cc1OC
- IC50 [1]: 32.7 µM
- IC50 [2]: 14.9 µM
- IC50 [3]: 20.2 µM
- IC50 [4]: 16.1 µM

Structure (SMILES): COc1ccc(/C=C(/C(=O)OCc2cn(Cc3ccc(F)cc3)nn2)c2ccc(OC)c(OC)c2)cc1OC
- IC50 [1]: 28.9 µM
- IC50 [2]: 17.1 µM
- IC50 [3]: 21.6 µM
- IC50 [4]: 2.37 µM

Structure (SMILES): COc1ccc(/C=C(/C(=O)OCc2cn(CC(=O)c3ccc(Cl)cc3)nn2)c2ccc(OC)c(OC)c2)cc1OC
- IC50 [1]: 38.6 µM
- IC50 [2]: > 50 µM
- IC50 [3]: 31.9 µM
- IC50 [4]: > 50 µM

Structure (SMILES): COc1ccc(/C=C(/C(=O)OCc2cn(Cc3ccccc3[N+](=O)[O-])nn2)c2ccc(OC)c(OC)c2)cc1OC
- IC50 [1]: 41 µM
- IC50 [2]: 40.8 µM
- IC50 [3]: 38.1 µM
- IC50 [4]: 39.5 µM

Structure (SMILES): COc1cc2c(c(OC)c1OC)-c1ccc(OC)c(=O)cc1[C@@H](NC(C)=O)CC2 [COLCHICINE]
- IC50 [1]: 0.89 µM
- Activity [5]: Dose-Dependent Effect
- Activity [6]: Dose-Dependent Effect
- Activity [7]: 6.78%
- Activity [8]: Dose-Dependent Effect
- Activity [9]: 6.61%
- IC50 [2]: 12.5 µM
- IC50 [3]: 0.55 µM
- Activity [10]: 40.57%
- Activity [11]: 10.32%
- Activity [12]: 54.45%
- Activity [13]: Dose-Dependent Effect
- Activity [14]: 61.81%
- viability at 0.55 µM [15]: 31.1%

Structure (SMILES): COc1ccc(/C=C(/C(=O)OCc2cn(CC(=O)c3ccccc3)nn2)c2ccc(OC)c(OC)c2)cc1OC
- IC50 [1]: 38.2 µM
- IC50 [2]: 16.2 µM
- IC50 [3]: 23.5 µM
- IC50 [4]: 40.2 µM

Structure (SMILES): COc1ccc(/C=C(/C(=O)OCc2cn(CC(=O)c3ccccc3)nn2)c2ccc3c(c2)OCO3)cc1OC
- IC50 [1]: 30.8 µM
- IC50 [2]: > 50 µM
- IC50 [3]: > 50 µM
- IC50 [4]: 30.9 µM

Structure (SMILES): COc1ccc(/C=C(/C(=O)OCc2cn(Cc3ccccc3F)nn2)c2ccc(OC)c(OC)c2)cc1OC
- IC50 [1]: 29.2 µM
- IC50 [2]: 26.2 µM
- IC50 [3]: 22.1 µM
- IC50 [4]: 17.4 µM

Structure (SMILES): COc1ccc(/C=C(/C(=O)OCc2cn(Cc3cc(C)ccc3C)nn2)c2ccc(OC)c(OC)c2)cc1OC
- IC50 [1]: > 50 µM
- IC50 [2]: 20.1 µM
- IC50 [3]: 49.9 µM
- IC50 [4]: 40.8 µM

Structure (SMILES): COc1ccc(/C=C(/C(=O)OCc2cn(CC(=O)c3ccc(Cl)c(Cl)c3)nn2)c2ccc(OC)c(OC)c2)cc1OC
- IC50 [1]: 37 µM
- IC50 [2]: 47.5 µM
- IC50 [3]: 26.5 µM
- IC50 [4]: 29.6 µM

Structure (SMILES): COc1ccc(C(=O)Cn2cc(COC(=O)/C(=C/c3ccc(OC)c(OC)c3)c3ccc4c(c3)OCO4)nn2)cc1
- IC50 [1]: 31.3 µM
- IC50 [2]: > 50 µM
- IC50 [3]: > 50 µM
- IC50 [4]: 37.7 µM

Structure (SMILES): COc1ccc(C(=O)Cn2cc(COC(=O)/C(=C/c3ccc(OC)c(OC)c3)c3ccc(OC)c(OC)c3)nn2)cc1
- IC50 [1]: 41.9 µM
- IC50 [2]: 47.5 µM
- IC50 [3]: 18 µM
- IC50 [4]: 14.1 µM

Structure (SMILES): CC(=O)O[C@H]1C(=O)[C@@]2(C)[C@H]([C@H](OC(=O)c3ccccc3)[C@]3(O)C[C@H](OC(=O)[C@H](O)[C@@H](NC(=O)c4ccccc4)c4ccccc4)C(C)=C1C3(C)C)[C@]1(OC(C)=O)CO[C@@H]1C[C@@H]2O
- inhibition [16]: 49.5%

Structure (SMILES): COc1ccc(/C=C(/C(=O)OCc2cn(Cc3ccc([N+](=O)[O-])cc3)nn2)c2ccc(OC)c(OC)c2)cc1OC
- IC50 [1]: 36.8 µM
- IC50 [2]: 28.4 µM
- IC50 [3]: 35 µM
- IC50 [4]: 17.5 µM

Structure (SMILES): COc1ccc(/C=C(/C(=O)OCc2cn(CC(=O)c3ccc(C)cc3)nn2)c2ccc(OC)c(OC)c2)cc1OC
- IC50 [1]: 41.7 µM
- IC50 [2]: 40.7 µM
- IC50 [3]: 33.4 µM
- IC50 [4]: > 50 µM

Structure (SMILES): COc1ccc(/C=C(/C(=O)OCc2cn(Cc3ccc(C)cc3)nn2)c2ccc(OC)c(OC)c2)cc1OC
- IC50 [1]: 12.4 µM
- IC50 [2]: 12.4 µM
- IC50 [3]: 21.1 µM
- IC50 [4]: 1.73 µM

Structure (SMILES): COc1ccc(/C=C(/C(=O)OCc2cn(CC(=O)c3ccc(Br)cc3)nn2)c2ccc(OC)c(OC)c2)cc1OC
- IC50 [1]: 42.9 µM
- IC50 [2]: > 50 µM
- IC50 [3]: 35.8 µM
- IC50 [4]: > 50 µM

Structure (SMILES): COc1ccc(/C=C(/C(=O)OCc2cn(Cc3ccc(Br)cc3)nn2)c2ccc(OC)c(OC)c2)cc1OC
- IC50 [1]: 15.2 µM
- IC50 [2]: 20.7 µM
- IC50 [3]: 25.3 µM
- IC50 [4]: 1.53 µM

Structure (SMILES): COc1ccc(/C=C(/C(=O)OCc2cn(CC(=O)c3ccc(Cl)c(Cl)c3)nn2)c2ccc3c(c2)OCO3)cc1OC
- IC50 [1]: 25.5 µM
- IC50 [2]: > 50 µM
- IC50 [3]: > 50 µM
- IC50 [4]: 41.6 µM

Structure (SMILES): COc1ccc(/C=C(/C(=O)OCc2cn(Cc3cccc(Cl)c3)nn2)c2ccc(OC)c(OC)c2)cc1OC
- IC50 [1]: > 50 µM
- IC50 [2]: > 50 µM
- IC50 [3]: 21.2 µM
- IC50 [4]: 22.8 µM
